ChEMBL document CHEMBL3826921, “Development of Purine-Based Hydroxamic Acid Derivatives: Potent Histone Deacetylase Inhibitors with Marked in Vitro and in Vivo Antitumor Activities” (J Med Chem, 2016)

How the values were obtained:
[1] = molecular target: Mast/stem cell growth factor receptor Kit (Homo sapiens) (UniProt P10721); experiment: Inhibition of human recombinant c-Kit assessed as residual activity at 1 uM relative to control
[2] = molecular target: Serine/threonine-protein kinase mTOR (Homo sapiens) (UniProt P42345); experiment: Inhibition of mTOR phosphorylation in human HCT116 cells at 0.02 to 2 uM after 6 hrs by Western blot method; type: cell-based; conditions: HCT-116
Procedure, shortened: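 HCT116 cells treated 6 h, lysed in RIPA buffer, protein measured by BCA. 20 µg per lane run on SDS-PAGE and transferred to PVDF. Blocked in 5% milk for 1 h, primary antibodies at 4 °C overnight, HRP secondary for 1 h, ECL detection.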

[3] = Antitumor activity against human HCT116 cells xenografted in Balb/c nude mouse assessed as change in tumor mass at 2.5 mg/kg, iv administered every 2 days for 8 days measured every 2 days of compound dosing relative to control; type: functional, HCT-116
Procedure, shortened: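 HCT116 cells (10^7 in 100 µL serum-free DMEM) injected s.c. into the right flank of 5-6 week old female Balb/c nude mice. At 100-150 mm³, randomized at 6 per group. Given iv every 2 days in physiological saline with 20% captisol, pH 6. Vehicle mice received the same. Tumors measured by caliper every 2 days, TV = length × width² × 0.52. Tumors weighed at end.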

Mus musculus [4] = experiment: Toxicity in NOD/SCID mouse xenografted with human MM1S cells assessed as mortality at 10 mg/kg, iv administered every 2 days for 6 days; type: organism-based; conditions: in vivo
Procedure, shortened: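 Female NOD/SCID mice, 5-6 weeks old, given 10^7 cells sc in the right flank in serum-free medium (MV4-11 in IMDM; MM1S and Ramos in RPMI 1640). Randomized at 100-150 mm³: MV4-11 6, MM1S 7, Ramos 8 per group. Dosed iv every 2 days in physiological saline with 20% captisol, pH 6. Vehicle group received the same vehicle iv.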

Mus musculus [5] = experiment: Toxicity in NOD/SCID mouse xenografted with human MV4-11 cells assessed as body weight loss at 10 mg/kg, iv administered every 2 days for 11 days measured on day 19 post last dose; type: organism-based; conditions: in vivo
Procedure, shortened: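 MV4-11 cells (10^7 in 100 µL serum-free IMDM) s.c. into the right flank of 5-6 week female NOD/SCID mice. At 100-150 mm³, 6 per group. Dosed iv every 2 days in saline with 20% captisol, pH 6. Caliper every 2 days, TV = length × width² × 0.52. Tumors weighed at end.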

Sequence of Mast/stem cell growth factor receptor Kit (Homo sapiens) (P10721 whole entry): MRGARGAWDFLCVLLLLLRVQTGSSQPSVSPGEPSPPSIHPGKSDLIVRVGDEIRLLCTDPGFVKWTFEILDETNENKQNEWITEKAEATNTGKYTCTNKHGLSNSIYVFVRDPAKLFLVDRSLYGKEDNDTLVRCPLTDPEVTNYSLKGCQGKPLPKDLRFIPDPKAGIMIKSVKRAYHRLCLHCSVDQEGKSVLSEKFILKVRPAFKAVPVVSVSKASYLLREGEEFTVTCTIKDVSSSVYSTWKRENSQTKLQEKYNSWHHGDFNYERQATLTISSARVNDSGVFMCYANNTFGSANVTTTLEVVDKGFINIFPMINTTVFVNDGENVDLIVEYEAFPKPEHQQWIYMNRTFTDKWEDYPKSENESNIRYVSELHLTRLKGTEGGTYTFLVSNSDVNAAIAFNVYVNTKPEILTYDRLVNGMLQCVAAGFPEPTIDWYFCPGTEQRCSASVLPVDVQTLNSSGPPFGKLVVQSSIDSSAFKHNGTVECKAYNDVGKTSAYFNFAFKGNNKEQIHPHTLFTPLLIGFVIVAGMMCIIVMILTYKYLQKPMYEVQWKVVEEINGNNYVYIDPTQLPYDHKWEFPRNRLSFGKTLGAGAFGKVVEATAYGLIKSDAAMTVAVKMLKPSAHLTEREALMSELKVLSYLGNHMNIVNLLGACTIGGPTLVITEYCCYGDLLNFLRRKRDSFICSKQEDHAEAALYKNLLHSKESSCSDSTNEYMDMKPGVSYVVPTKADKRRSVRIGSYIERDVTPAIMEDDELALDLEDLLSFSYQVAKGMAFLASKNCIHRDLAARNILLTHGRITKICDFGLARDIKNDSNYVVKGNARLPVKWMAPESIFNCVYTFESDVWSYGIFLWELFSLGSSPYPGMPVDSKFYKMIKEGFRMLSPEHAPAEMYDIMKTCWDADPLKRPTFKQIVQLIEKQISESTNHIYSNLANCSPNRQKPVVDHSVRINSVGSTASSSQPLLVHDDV

Compound | Activity [1] [%] | inhibition [2] | Activity [3] [%] | Activity (Mus musculus [4]) | %max (Mus musculus [5]) [%]
CN(Cc1nc2c(N3CCOCC3)nc(-c3cnc(N)nc3)nc2n1C)c1ncc(C(=O)NO)cn1 | 38 | Dose-dependent effect |  |  | 
CN(Cc1nc2c(N3CCOCC3)nc(-c3ccc(N)cc3)nc2n1C)c1ncc(C(=O)NO)cn1 |  |  | 49.4 | Non-toxic | 3.6
